{"source": "ChEMBL document CHEMBL1687863", "about": "“Terpenoids and norlignans from Metasequoia glyptostroboides” (J Nat Prod, 2011)", "data": [{"tested_on": "HL-60", "experiment": "Cytotoxicity against human HL60 cells after 48 hrs by MTT assay", "assay_type": "functional, cell-based", "settings": "HL-60, 48 h", "method_in_brief": "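Cells seeded 12 h before treatment, then exposed continuously to a range of compound concentrations for 48 h. MTT added for a further 4 h, followed by 20% SDS and 12 h at room temperature. OD read at 595 nm; IC50 calculated by the Reed and Muench method.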", "units": {"IC50": "µM"}, "values": [{"smiles": "C=C[C@]1(C)CC2=C(C[C@@H]1O)[C@@]1(C)CCC[C@@](C)(C(=O)O)[C@@H]1CC2", "IC50": "> 40"}, {"smiles": "C=C1C=C[C@@H](C(C)C)[C@]12CC=C(C(=O)O)CC2", "IC50": "> 40"}, {"smiles": "COc1ccc([C@H]2[C@@H]([C@H](O)c3ccc(OC)c(OC)c3)OC[C@H]2O)cc1", "IC50": "> 40"}, {"smiles": "COc1ccc([C@H]2[C@@H]([C@H](OC(=O)[C@](OC)(c3ccccc3)C(F)(F)F)c3ccc(OC)c(OC)c3)OC[C@H]2OC(=O)[C@](OC)(c2ccccc2)C(F)(F)F)cc1", "IC50": "> 40"}, {"smiles": "COc1ccc([C@H]2[C@@H]([C@H](OC(=O)[C@@](OC)(c3ccccc3)C(F)(F)F)c3ccc(OC)c(OC)c3)OC[C@H]2OC(=O)[C@@](OC)(c2ccccc2)C(F)(F)F)cc1", "IC50": "> 40"}, {"smiles": "C=CC(=C)CC[C@@H]1[C@@]2(C)CCC[C@](C)(COC(=O)/C=C/c3ccc(O)cc3)[C@@H]2CC[C@@]1(C)O", "IC50": 14.3}, {"smiles": "C=C(C)C(CC)CC[C@@H](C)[C@H]1CC[C@@]2(C)[C@@H]3CC[C@@H](C(C)(C)O)[C@@]4(CCC(=O)O)C[C@@]34CC[C@]12C", "note": "(some centres not stated) [METASEGLYPTORIN A]", "IC50": "> 40"}, {"smiles": "COc1cc(/C=C/[C@@H](c2ccc(O)c(OC)c2)[C@H](O)CO)ccc1O", "note": "[METASEQUIRIN D]", "IC50": "> 40"}, {"smiles": "COc1cc([C@H]2[C@@H]([C@H](O)c3ccc(O)c(OC)c3)OC[C@H]2O)ccc1O", "note": "[METASEQUIRIN E]", "IC50": "> 40"}, {"smiles": "COc1cc([C@@H](O)[C@H]2OC[C@@H](O)[C@H]2c2ccc(O)cc2)ccc1O", "note": "[METASEQUIRIN F]", "IC50": "> 40"}, {"smiles": "C=C1CC[C@H]2[C@](C)(O)[C@H](C)CC[C@]2(C)[C@H]1CC/C(C)=C/C(=O)O", "note": "[METASEQUOIC ACID C]", "IC50": "> 40"}, {"smiles": "OC[C@@H](O)[C@@H](/C=C/c1ccc(O)cc1)c1ccc(O)c(O)c1", "note": "[SEQUIRIN C]", "IC50": 5.5}]}]}
